Measurements reported in ChEMBL document CHEMBL4513216, “Probing the Open Global Health Chemical Diversity Library for Multistage-Active Starting Points for Next-Generation Antimalarials” (ACS Infect Dis, 2020).

Assay: Toxicity liver stage against HepG2, at 10uM
Type: cell-based
Design: test concentration 10 uM, cell line HepG2-A16-CD81EGFP
Conditions: human, HepG2-A16-CD81EGFP cells; read-out: INHIBITION
Summary of the method: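 Uninfected HepG2-A16-CD81EGFP cells, 3 × 10^3 per well, 1536-well, plated on prespotted compound at 10 μM final, parasite-free screening media added to match infected plates; puromycin 10 μM positive, DMSO 0.5% negative; run in parallel with 48 h PbLuc assay at 37 °C, 5% CO2; viability by CellTiter-Glo luminescence, normalized to controls.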

Compared with Cn1c(=O)c2c(n3ncnc13)NC(=O)CC2c1cccc(F)c1 (centres undefined), COCC1CN(S(=O)(=O)c2cccc(F)c2)Cc2nccn2C1 (centres undefined) is lower in cytotoxicity at 10 µM: 2.05% for the first, -103% for the second.

First: N#Cc1ncn(CCS(=O)(=O)c2ccc(Br)cc2)n1
Second: Cc1cc(NCc2ccc(S(N)(=O)=O)cc2)nc(C)n1
The cytotoxicity at 10 µM of the first is lower: -17.2% for the first, -2.08% for the second.

Compared with CC(C)(CNc1ccc(S(=O)(=O)C(F)F)cc1)N1CCOCC1, O=C(NCCN1CCOCC1)c1cnc(-c2ccccc2F)s1 is lower in cytotoxicity at 10 µM: 26.7% for the first, 0.277% for the second.

Compared with c1ccc(OCC2CC3(CCN(CC4CCOCC4)CC3)CO2)nc1 (centres undefined), O=C1CC[C@H]2[C@H](CCN2Cc2ccccn2)N1CC1CCOCC1 is higher in cytotoxicity at 10 µM: -1.37% for the first, 3.59% for the second.

Going from O=C1CC[C@H]2[C@H](CCN2C(=O)N2CCCC2)N1Cc1ccncc1 to O=C1C[C@H]2[C@H](CCN2C(=O)c2ccno2)N1CC1CC1, the cytotoxicity at 10 µM rises from -2.04% to 2.77%.

Compared with Cc1ccc(N2N=C(C(N)=O)S(=O)(=O)c3cccnc32)cc1, CSc1ccc(-n2ccnc2-c2cc3n(n2)CCNC3)cc1 is lower in cytotoxicity at 10 µM: 4.28% for the first, -9.94% for the second.

First: O=C(CCc1ccccc1)N1CCn2cc(CN3CCCC3)nc2C1
Second: O=C(C[C@@H]1COC[C@H]2CN(Cc3ccccc3)C[C@@H]12)N1CCCC1
The cytotoxicity at 10 µM of the first is lower: -1.66% for the first, 2.03% for the second.

Going from Cc1sc(NC(=O)CCC(=O)O)c(C(N)=O)c1-c1ccc(Cl)cc1Cl to CNC(=O)COc1cccc(CNC(=O)c2c(C)noc2C)c1, the cytotoxicity at 10 µM falls from 15.6% to -4.93%.

First: Cn1ccnc1C(=O)N1CCOC(Cc2ccccc2Cl)C1 (centres undefined)
Second: Cc1nccn1C1CCCN(C(=O)c2ccc(-n3cccn3)nc2)C1 (centres undefined)
The cytotoxicity at 10 µM of the first is lower: -12.2% for the first, -9.18% for the second.

Compared with CCC(CC)C(=O)N1CCC(c2nn(CCN)c3nccnc23)C1 (centres undefined), Cc1cc(C)n(C2CCCN(C(=O)CCNc3ncccn3)C2)n1 (centres undefined) is higher in cytotoxicity at 10 µM: -25.5% for the first, -2.53% for the second.

Compared with Cc1ccc2c(c1)C(=O)NCC1(CCN(C(=O)c3sccc3C)CC1)O2, Cc1ccccc1OC(C(=O)N1CCC2(CC1)CN(C)C(=O)O2)C(C)C (centres undefined) is lower in cytotoxicity at 10 µM: -11.7% for the first, -52.4% for the second.

Going from CC(C)N1CCC(Cc2cncc(-c3cc(F)ccc3C(=O)O)n2)CC1 to Cc1nc(-c2ccc(C(=O)O)cc2)cc(C2CCCN(C(C)C)C2)n1 (centres undefined), the cytotoxicity at 10 µM falls from -8.36% to -10.2%.

Going from Cc1cncc(C2CCN(Cc3cccn3C)CC2)n1 to CC(C)c1nccn1-c1cncc(C2CCCN(C3CCCC3)C2)n1 (centres undefined), the cytotoxicity at 10 µM rises from -6.94% to -6.63%.

Compared with O=C1CCCN1CCCC(=O)N1CCCC(Cc2cccnc2)C1 (centres undefined), COc1ccnc(N2CCCN(C(=O)CCc3cnn(C)c3)CC2)n1 is higher in cytotoxicity at 10 µM: -4.5% for the first, 17.7% for the second.

Going from Cc1ccc(C(=O)N2CCC3(CC(N(C)c4ccncn4)C3)C2)cn1 (centres undefined) to Cc1cccc(CN2CCC3(CCN(Cc4ccccn4)C3)C2=O)c1 (centres undefined), the cytotoxicity at 10 µM rises from -6.11% to 12%.

First: CC(C)(C)C(=O)N1CCCC1c1nc(O)cc(-c2ccccn2)n1 (centres undefined)
Second: Cc1cccc(C)c1NC(=O)c1cccc(CN2CCCC2C)c1 (centres undefined)
The cytotoxicity at 10 µM of the first is lower: -1.26% for the first, 4.73% for the second.

First: CN1CC(=O)N(c2cccnc2)Cc2c(NC3CC3)ncnc21
Second: Cc1cc(C)cc(N2CCN(Cc3cccnc3)CC2=O)c1
The cytotoxicity at 10 µM of the first is higher: 5.28% for the first, 5.02% for the second.

First: Cc1cc(C(=O)NCc2ccc(F)cc2)c2c(C3CCNC3)noc2n1 (centres undefined)
Second: Cc1cc(C[C@@H]2CCC[C@H]2NCc2ccc(C(F)(F)F)cc2)on1
The cytotoxicity at 10 µM of the first is higher: 7.08% for the first, -10.1% for the second.

Going from O=C(c1ccc(Cl)cc1)N1CCC(N2CCOC2=O)CC1 to O=C(c1ccc(F)cc1Cl)N1CCC(Nc2cccnn2)CC1, the cytotoxicity at 10 µM falls from 7.72% to -8.08%.

First: Cc1ccc(C(=O)NS(=O)(=O)Cc2ccc(F)cc2)cc1S(C)(=O)=O
Second: Cc1ccc(C(=O)O)cc1S(=O)(=O)N(CC(C)O)c1ccccc1 (centres undefined)
The cytotoxicity at 10 µM of the first is lower: -7.36% for the first, 9.83% for the second.

Going from Cc1ccc(C)c(CC(=O)NC2CCS(=O)(=O)CC2)c1 to O=C(NC1CCc2c(ccc(=O)n2CC2CC2)C1)c1cscn1 (centres undefined), the cytotoxicity at 10 µM falls from -9.56% to -104%.

Compared with CNS(=O)(=O)Cc1cccc(CNCc2ccsc2)c1, CN(C)S(=O)(=O)c1cccc(CNc2cc(CO)ccc2Cl)c1 is lower in cytotoxicity at 10 µM: 11.7% for the first, 5.36% for the second.

Compared with O=C(NCC(O)c1cccs1)c1sccc1OC(F)F (centres undefined), CCCNC(=O)C(C)NC(=O)Nc1ccccc1SC(F)F (centres undefined) is higher in cytotoxicity at 10 µM: -2.45% for the first, 5.09% for the second.

First: Cc1noc(NCc2cn(C)nc2-c2cccnc2)n1
Second: c1ccc(-c2nc(CCNc3nnc(C4CCC4)o3)no2)cc1
The cytotoxicity at 10 µM of the first is higher: 6.87% for the first, -3.37% for the second.

Going from Cc1cc(C(=O)NCC2CCC3(CC2)OCCO3)[nH]n1 to Cc1[nH]nc(CCC(=O)NCC2CCCN(C3CCCC3)C2)c1C (centres undefined), the cytotoxicity at 10 µM rises from -10.7% to -7.7%.

First: CN(Cc1ccccc1)C(=O)CCS(=O)(=O)c1ccc2c(c1)OCCO2
Second: CN(C(=O)Nc1ccncc1)C1CCN(c2ccccc2)C1=O (centres undefined)
The cytotoxicity at 10 µM of the first is higher: -7.08% for the first, -10.1% for the second.

Going from c1cc(CN2CCc3cncnc3C2)c2c(c1)OCCO2 to O=C(C1CCOC1)N1CCc2ncc(CNc3ccccn3)n2CC1 (centres undefined), the cytotoxicity at 10 µM rises from -3.67% to 0.0499%.

Going from O=C1CCC(=O)N1CCOc1nc(-c2ccccc2Cl)no1 to c1ccc(-c2nc(CNC3CCc4ncnn4C3)no2)cc1 (centres undefined), the cytotoxicity at 10 µM falls from 6.97% to -4.16%.

First: CC(C)Nc1ncccc1C(=O)NCc1cnc(N(C)C)n1C
Second: Cc1occc1C(=O)N1CCCN(Cc2nccn2C(C)C)CC1
The cytotoxicity at 10 µM of the first is lower: -10.1% for the first, -9.24% for the second.

Going from CNC(=O)C1CCCN(C(=O)OC)C1 (centres undefined) to CC(=O)N1CCC(C(=O)NC2CCc3nccn3C2)CC1 (centres undefined), the cytotoxicity at 10 µM falls from -6.06% to -13.4%.

Compared with Cc1cc(CNC(C)Cn2cncn2)ccc1Br (centres undefined), Cc1ccnn1CCC(=O)N(Cc1ccsc1)CC(C)C is lower in cytotoxicity at 10 µM: 2.33% for the first, -57.4% for the second.

First: Cc1cc(C(C)(O)CNC(=O)OC(C)(C)C)c(C)o1 (centres undefined)
Second: CC[C@@H](CO)NC(=O)c1coc(COc2ccc3sc(C)nc3c2)n1
The cytotoxicity at 10 µM of the first is higher: 10.5% for the first, 4.67% for the second.

Going from Cc1ncc(CNCC(=O)NCC(F)(F)F)n1-c1ccccc1 to CCCC1(NC(=O)C(c2ccccc2C)N(C)C)CC1 (centres undefined), the cytotoxicity at 10 µM falls from 5.57% to -40.4%.

Going from CCN1CC2(CC1=O)CN(C(C)=O)CCN(C(=O)NC)C2 (centres undefined) to CCC(=O)N1CCN(C(=O)CCn2cccn2)CC1, the cytotoxicity at 10 µM rises from -3.62% to -2.6%.

Compared with O=C(NCc1ccccn1)[C@@]12CCO[C@@H]1CCN(c1ncccn1)C2, COc1ccc(CN2CCO[C@H]3[C@H](Oc4ccccn4)CC[C@@H]32)cc1 is higher in cytotoxicity at 10 µM: -98.4% for the first, 21.5% for the second.

Going from CCS(=O)(=O)N1CCC2(CCN(C(=O)c3cccs3)CC2)CC1 to Cn1cc(C2COC3(CCN(C(=O)c4ccn(C)n4)CC3)C2)cn1 (centres undefined), the cytotoxicity at 10 µM rises from -99.9% to -66.5%.

Compared with CN(C)C(=O)NC1COC2(CCN(Cc3ccc(N(C)C)cc3)CC2)C1 (centres undefined), CCN1CCC2(C=C(C(=O)N(C)C)c3ccccc32)CC1 is lower in cytotoxicity at 10 µM: -77% for the first, -101% for the second.

Compared with O=C(NCCN1CCOCC1)C1=NOC2(CCN(Cc3nccs3)C2)C1 (centres undefined), Cc1nnc(N2CCCC3(CN(Cc4cnn(C)c4)CCO3)C2)o1 (centres undefined) is higher in cytotoxicity at 10 µM: -79.3% for the first, 4.12% for the second.

Going from CN(Cc1ccco1)[C@@H]1CN(Cc2ccoc2)C[C@@H]2CCCO[C@@H]21 to O[C@H]1CCN(Cc2ccoc2)[C@H]1Cc1cccnc1, the cytotoxicity at 10 µM rises from -1.6% to 2.36%.

Going from COCC(=O)NCc1cc(=O)n2c(n1)CN(Cc1ccsc1)CCC2 to Cc1ccc2nc(CNCCCN3CCCC3)cc(O)c2c1, the cytotoxicity at 10 µM falls from 0.281% to -49.6%.

First: Cc1noc([C@H]2C[C@@H]3CCN(C(=O)C4CCOCC4)C[C@H]3O2)n1
Second: Cc1noc(C)c1CN1C[C@@H]2COC[C@@H](CC(=O)N3CCCCO3)[C@@H]2C1
The cytotoxicity at 10 µM of the first is higher: 7.62% for the first, -72.4% for the second.

First: CCC(CO)N(Cc1cccs1)C(=O)Cc1ccncc1 (centres undefined)
Second: Cc1ccc(CN(CCCn2ccnc2)Cc2c[nH]cn2)s1
The cytotoxicity at 10 µM of the first is lower: -9.67% for the first, -4.99% for the second.

Compared with CN(Cc1n[nH]c2c1CCCC2)c1cc(N2CCOCC2)nc(N)n1, Cc1cc(C)nc(CN2CCOC(c3ccc(Cl)cc3)C2)n1 (centres undefined) is higher in cytotoxicity at 10 µM: -7.7% for the first, -2.43% for the second.

Compared with O=C(NCc1nc(C2CCCCC2)no1)C1CC(=O)N(C2CC2)C1 (centres undefined), CC(C)SCC(=O)NCc1cc2n(n1)CCCN(C1CCCCC1)C2 is higher in cytotoxicity at 10 µM: 1.5% for the first, 2.37% for the second.

First: O=C(Nc1ccc(-c2ccccc2)cc1)N1C[C@@H]2CNC[C@]2(C(=O)O)C1
Second: CC(=O)Nc1cccc(C(=O)N2CCc3c(nc(N(C)C)[nH]c3=O)C2)c1
The cytotoxicity at 10 µM of the first is lower: -44.7% for the first, 5.9% for the second.

First: CN(C)CCN(C)c1ccc(-c2nc(COc3ccccc3)no2)cn1
Second: CN(C)CC1CN(CCOc2cccc(C#N)c2)CCO1 (centres undefined)
The cytotoxicity at 10 µM of the first is higher: 4.35% for the first, -9.63% for the second.

Going from CCC[C@@H]1CN(Cc2nnc(-c3cccc(F)c3)o2)C[C@H]1NC(C)=O to Cc1cc(C(=O)N2C[C@@H]3C(CN(C)CCc4ccccn4)[C@@H]3C2)c(C)o1 (some centres undefined), the cytotoxicity at 10 µM falls from 0.833% to -50.1%.

Going from CC(C)NC(=O)[C@@H]1C[C@H](N)CN1C(=O)C1(c2ccc(Cl)cc2)CCC1 to COc1ccc(SC(C)C(=O)N2CCC(C(N)=O)CC2)cc1 (centres undefined), the cytotoxicity at 10 µM falls from 3.92% to 2.28%.

Compared with Cc1ccnc(C(Nc2nccc(-c3ccc(C)nc3C)n2)C2CC2)c1 (centres undefined), Cc1nn(C)cc1-c1ccnc(N2CCCN(CC(C)C)CC2)n1 is higher in cytotoxicity at 10 µM: -1.89% for the first, 4.26% for the second.

Compared with C=C(C)CNCC1(O)CCCN(Cc2ccc(F)c(F)c2)C1=O (centres undefined), COCCn1c2c(ccc1=O)CC(NCc1cccnc1OC)CC2 (centres undefined) is lower in cytotoxicity at 10 µM: -1.12% for the first, -106% for the second.

First: Cc1cn2c(n1)CCC(NC(=O)CCn1ccnn1)C2 (centres undefined)
Second: Cc1nc(C)n(C2CCCN(C(=O)c3cnc[nH]3)C2)n1 (centres undefined)
The cytotoxicity at 10 µM of the first is higher: -2.53% for the first, -5.04% for the second.

Compared with O=C(NCCNc1ncccn1)C1CCN(C(=O)C2CC2)CC1, c1cncc(-c2nnn3c2COCC(CNCC2CCOCC2)C3)c1 (centres undefined) is lower in cytotoxicity at 10 µM: -3.02% for the first, -75.4% for the second.

Going from c1csc(-c2noc(C3CCCNC3)n2)c1 (centres undefined) to CN1C[C@@H]2C[C@H](C(=O)Nc3cccnc3)[C@H](C1)O2, the cytotoxicity at 10 µM falls from -2.5% to -71.1%.

Compared with CCOCC1CN(CCN(C)C)Cc2cnn(CC3CCCC3)c21 (centres undefined), CCC=C(C)C(=O)NCCc1csc(N2CCCC2)n1 is higher in cytotoxicity at 10 µM: 5.77% for the first, 18.7% for the second.

CNC(=O)c1cnc(C=Cc2cc(OC)c3c(c2)OCCO3)s1 showed a cytotoxicity at 10 µM of 12.9%.
